This note sets out measurements from ChEMBL document CHEMBL1142416, “Pharmacological exploitation of the peroxisome proliferator-activated receptor gamma agonist ciglitazone to develop a novel class of androgen receptor-ablative agents” (J Med Chem, 2008).

pIC50: −log10 of the molar value. Active and inactive are the calls of the source. No cut-off for these calls is given here.

Test [1] concerns LNCaP. As to the kind of experiment: Cell cycle arrest in human LNCaP cells assessed as accumulation at subG1 phase at 2.5 uM after 72 hrs. In kind it is functional. The method, boiled down: (§1)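 LNCaP cells were plated at 2.5 × 10⁶ cells/well and treated at the stated concentrations for 72 h. They were washed in PBS, trypsinized and fixed in ice-cold 80% ethanol overnight at 4°C. Staining used propidium iodide (50 μg/ml) with RNase A (100 units/ml) in PBS. Phase distribution was measured by flow cytometry; values are the mean of two independent determinations.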

In test [2] the test system is LNCaP. As to the kind of experiment: Cell cycle arrest in human LNCaP cells assessed as accumulation at G1 phase at 2.5 uM after 72 hrs. In kind it is functional. The method, boiled down:
as §1

Test [3] concerns LNCaP. As to the kind of experiment: Cell cycle arrest in human LNCaP cells assessed as accumulation at S phase at 2.5 uM after 72 hrs. It is filed as functional. The method, boiled down: as §1
The test system of test [4] is LNCaP. As to the kind of experiment: Cell cycle arrest in human LNCaP cells assessed as accumulation at G2/M phase at 2.5 uM after 72 hrs. In kind it is functional. The method, boiled down:
as §1

In test [5] the test system is LNCaP. As to the kind of experiment: Cell cycle arrest in human LNCaP cells assessed as accumulation at subG1 phase at 5 uM after 72 hrs. It is filed as functional. Summed up: as §1
Test [6] relates to LNCaP. As to the kind of experiment: Cell cycle arrest in human LNCaP cells assessed as accumulation at G1 phase at 5 uM after 72 hrs. It is filed as functional. The method, boiled down:
as §1

Test [7] concerns LNCaP. As to the kind of experiment: Cell cycle arrest in human LNCaP cells assessed as accumulation at S phase at 5 uM after 72 hrs. It is filed as functional. The method, boiled down:
as §1

For test [8], the system named is LNCaP. As to the kind of experiment: Cell cycle arrest in human LNCaP cells assessed as accumulation at G2/M phase at 5 uM after 72 hrs. In kind it is functional. The method, boiled down: as §1
Test [9] has as its system LNCaP. As to the kind of experiment: Cell cycle arrest in human LNCaP cells assessed as accumulation at subG1 phase at 7.5 uM after 72 hrs. It is filed as functional. The method, boiled down: as §1
In test [10] the test system is LNCaP. As to the kind of experiment: Cell cycle arrest in human LNCaP cells assessed as accumulation at G1 phase at 7.5 uM after 72 hrs. In kind it is functional. The method, boiled down:
as §1

Test [11] deals with LNCaP. As to the kind of experiment: Cell cycle arrest in human LNCaP cells assessed as accumulation at S phase at 7.5 uM after 72 hrs. In kind it is functional. Summed up: as §1
The test system of test [12] is LNCaP. As to the kind of experiment: Cell cycle arrest in human LNCaP cells assessed as accumulation at G2/M phase at 7.5 uM after 72 hrs. In kind it is functional. The method, boiled down: as §1
The test system of test [13] is LNCaP. As to the kind of experiment: Cell cycle arrest in human LNCaP cells assessed as accumulation at subG1 phase at 10 uM after 72 hrs. In kind it is functional. The method, boiled down: as §1
Test [14] concerns LNCaP. As to the kind of experiment: Cell cycle arrest in human LNCaP cells assessed as accumulation at G1 phase at 10 uM after 72 hrs. In kind it is functional. The method, boiled down: as §1
Test [15] deals with LNCaP. As to the kind of experiment: Cell cycle arrest in human LNCaP cells assessed as accumulation at S phase at 10 uM after 72 hrs. In kind it is functional. Summed up:
as §1

Test [16] relates to LNCaP. As to the kind of experiment: Cell cycle arrest in human LNCaP cells assessed as accumulation at G2/M phase at 10 uM after 72 hrs. It is filed as functional. The method, boiled down: as §1
Test [17] has as its system LNCaP. As to the kind of experiment: Inhibition of androgen receptor mRNA expression in human LNCap cells after 72 hrs. It is filed as functional, cell-based. The note with it: in the assay text read “protein expression” for “mRNA expression”.
In test [18] the test system is LNCaP. As to the kind of experiment: Decrease in androgen receptor protein expression in human LNCaP cells at 5 uM after 48 hrs by immunocytochemical method. In kind it is functional, cell-based. Summed up: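 LNCaP cells were seeded on coverslips (2.5 × 10⁵/well) for 24 h, then exposed to 5 μM for 48 h. They were fixed and permeabilized with 0.1% Triton X-100 in PBS for 1 h. Mouse anti-AR (1:100) was applied for 12 h at room temperature, then Alexa Fluor 488 goat anti-mouse IgG (1:100) for 2 h. Nuclei were counterstained with DAPI and slides imaged by microscopy.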

The test system of test [19] is LNCaP. As to the kind of experiment: Inhibition of androgen receptor protein expression in human LNCaP cells after 72 hrs by Western blotting. It is filed as functional, cell-based. Summed up: (§2)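 LNCaP cells (1×10⁶/T25 flask) were exposed in 10% FBS-supplemented medium; dose series ran 72 h. Protein extracts were resolved on 10% SDS-PAGE and transferred to nitrocellulose, then blocked in 5% milk/TBST. Blots were probed overnight at 4°C with mouse anti-AR or anti-β-actin (1:1000), then HRP goat anti-mouse (1:2500, 1 h), and detected by enhanced chemiluminescence.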

In test [20] the test system is LNCaP. As to the kind of experiment: Antitumor activity against androgen responsive human LNCaP cells by MTT assay at 48 hrs. In kind it is functional, cell-based. Summed up: (§3)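 LNCaP or PC-3 cells were seeded at 6000/well in 10% FBS RPMI 1640 for 24 h. They were then treated at various concentrations in 5% FBS RPMI 1640 for 48 or 72 h, with DMSO-matched controls. MTT (0.5 mg/ml) was added for 2 h at 37°C and the dye solubilized in DMSO. A570 was read in six replicates, and IC50 was taken from dose-response.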

The subject of test [21] is LNCaP. As to the kind of experiment: Antitumor activity against androgen responsive human LNCaP cells by MTT assay at 72 hrs. It is filed as functional, cell-based. Summed up: as §3
Test [22] concerns PC-3. As to the kind of experiment: Antitumor activity against androgen non-responsive human PC3 cells by MTT assay at 48 hrs. In kind it is functional, cell-based. The note with it: PC-3, 48 h. Summed up: as §3
Test [23] concerns PC-3. As to the kind of experiment: Antitumor activity against androgen non-responsive human PC3 cells by MTT assay at 72 hrs. In kind it is functional, cell-based. The conditions noted are these: PC-3, 72 h. Summed up: as §3
For test [24], the system named is LNCaP. As to the kind of experiment: Induction of apoptosis in human LNCaP cells assessed as PARP cleavage after 72 hrs. It is filed as functional, cell-based. Summed up:
(§4)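 LNCaP cells were treated over a dose range for 72 h. Lysates were prepared with protease/phosphatase inhibitors and run on 10% SDS-PAGE, then transferred to nitrocellulose. PARP cleavage and caspase-3 and caspase-7 processing were detected by immunoblot with chemiluminescence.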

Test [25] has as its system LNCaP. As to the kind of experiment: Induction of apoptosis in human LNCaP cells assessed as caspase 3 activation after 72 hrs. In kind it is functional, cell-based. The method, boiled down: as §4
The test system of test [26] is LNCaP. As to the kind of experiment: Induction of apoptosis in human LNCaP cells assessed as caspase 7 activation after 72 hrs. In kind it is functional, cell-based. Summed up: as §4
The subject of test [27] is LNCaP. As to the kind of experiment: Cell cycle arrest in human LNCaP cells assessed as accumulation at subG1 phase at 1 uM after 72 hrs. It is filed as functional. The method, boiled down:
as §1

Test [28] concerns LNCaP. As to the kind of experiment: Cell cycle arrest in human LNCaP cells assessed as accumulation at G1 phase at 1 uM after 72 hrs. In kind it is functional. Summed up: as §1
The subject of test [29] is LNCaP. As to the kind of experiment: Cell cycle arrest in human LNCaP cells assessed as accumulation at S phase at 1 uM after 72 hrs. It is filed as functional. Summed up:
as §1

Test [30] deals with LNCaP. As to the kind of experiment: Cell cycle arrest in human LNCaP cells assessed as accumulation at G2/M phase at 1 uM after 72 hrs. In kind it is functional. The method, boiled down:
as §1

Test [31] concerns LNCaP. As to the kind of experiment: Suppression of androgen receptor protein expression in human LNCaP cells at 30 uM by Western blotting. It is filed as functional, cell-based. The method, boiled down:
as §2

Test [32] has as its system LNCaP. As to the kind of experiment: Suppression of androgen receptor protein expression in human LNCaP cells at 60 uM by Western blotting. It is filed as functional, cell-based. The method, boiled down:
as §2

Test [33] relates to LNCaP. As to the kind of experiment: Suppression of androgen receptor mRNA expression in human LNCaP cells at 60 uM by RT-PCR. It is filed as functional, cell-based. Summed up: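 LNCaP cells (1×10⁶/T25 flask) were treated in 10% FBS-supplemented medium for various times. Total RNA was isolated and 6 μg reverse-transcribed. AR and β-actin (reference) were amplified by PCR with gene-specific primers, and products were resolved on 1.5% agarose gels.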

`CC1(CN2C(=O)S/C(=C\c3ccc(O)c(C(F)(F)F)c3)C2=O)CCCCC1`: the Activity in the test on LNCaP [1] is recorded as 2%; in the test on LNCaP [2], 65%; in the test on LNCaP [3], 19%; in the test with LNCaP [4], 14%; in the test with LNCaP [5], 10%; in the test with LNCaP [6], 69%. Further, the Activity was 18% in the test with LNCaP [7]; 3% in the test with LNCaP [8]; 20% in the test on LNCaP [9]; 63% in the test on LNCaP [10]; 15% in the test on LNCaP [11]; 2% with LNCaP [12]. In addition, the Activity with LNCaP [13] is 28%; in the test on LNCaP [14], 51%; in the test with LNCaP [15] it was 21%; with LNCaP [16], 0%; with LNCaP [24] it was “Dose-dependent effect”; with LNCaP [25], “Dose-dependent effect”. Moreover, the Activity entry in the test on LNCaP [26] is “Dose-dependent effect”; with LNCaP [27], 1%; with LNCaP [28], 66%; in the test on LNCaP [29] it was 19%; in the test with LNCaP [30], 14%. Further, the result in the test with LNCaP [17] and in the test on LNCaP [18] was Active. Also, the negative-log IC50 (pIC50) was 5.70 in the test with LNCaP [19]; 5.10 with LNCaP [20]; 5.52 in the test on LNCaP [21]; 4.82 with PC-3 [22]; 4.92 in the test with PC-3 [23].
Regarding `CCOc1cc(/C=C2\SC(=O)NC2=O)ccc1OCC1(C)CCCCC1`, the Activity entry in the test with LNCaP [19] is “Dose-dependent effect”.
As to `CC1(COc2ccc(/C=C3\SC(O)=NC3=O)cc2)CCCCC1`, in the test on LNCaP [31], the result was Active.
For the compound `CC1(CN2C(=O)SC(Cc3ccc(O)c(C(F)(F)F)c3)C2=O)CCCCC1` (configuration not stated), the Activity entry in the test on LNCaP [19] was “Dose-dependent effect”.
Regarding `CC1(COc2cccc(/C=C3\SC(=O)NC3=O)c2)CCCCC1`, the Activity result in the test on LNCaP [19] is “Dose-dependent effect”.
Take `CC1(CN2C(=O)S/C(=C\c3ccc(O)cc3)C2=O)CCCCC1`: the Activity entry in the test on LNCaP [19] is “Dose-dependent effect”.
Take `CC1(COc2ccc(CC3SC(=O)NC3=O)cc2)CCCCC1` (configuration not stated): the result in the test on LNCaP [32] and in the test with LNCaP [33] was Active.
In the case of `CC1(CN2C(=O)S/C(=C\c3cc(Br)c(O)c(Br)c3)C2=O)CCCCC1`, in the test with LNCaP [17], the result was Active. This compound showed a negative logarithm of the IC50 (pIC50) in the test with LNCaP [19] of 5.40. In addition, the Activity entry in the test on LNCaP [24], in the test on LNCaP [25] and with LNCaP [26] was “Dose-dependent effect” throughout.
